High-throughput results as filed in PubChem BioAssay.
CHO parental Ca: ATP-evoked calcium signal inhibitors, parental CHO, primary screen, counter-screen for OX1R antagonist project, cell-based, fluorescence, Fluo-8 calcium dye. parental CHO-K1, ATP-induced calcium, Fluo-8 fluorescence. inhibition, % at 5.6 µM. 330,000 tested, 0.63% active;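 active = inhibition above that plate's mean sample inhibition plus 3 SD, cut at about 26% in these data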
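Assay system – parental CHO cells · Reagent – ATP stimulus · Detection – intracellular calcium via Fluo-8 no-wash fluorescent dye · Evaluation – percent inhibition of ATP-evoked calcium rise, normalized to controls · Controls – ATP wells versus no-ATP DMSO wells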
TAAR1 antagonist: human TAAR1 antagonists, primary screen, Fluo-8 calcium fluorescence, CHO RD-HGA16 cells; inhibition, % at 3 µM; AID 624466, 2012; Trace amine-associated receptor 1 (Homo sapiens), Q96RJ0; 360,000 tested, 1.5% active; antagonist;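 active = inhibition above a per-plate cutoff, the mean inhibition of test compounds on that plate plus 3 SD, cut at about 49% in these data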
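System: CHO RD-HGA16 cells bearing hTAAR1. Reagent: EC80 β-phenethylamine stimulus. Schedule: seeding 17-24 h prior, 75-min 37 °C, 30-min RT dye loading. Signal: Fluo-8 intracellular calcium dye fluorescence, real-time kinetic reads. Read-out: % inhibition from peak post-agonist over basal fluorescence ratio. Benchmarks: vehicle wells and EC80 agonist wells. Replicates: n of 1.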
GPR7 antagonist: GPR7 receptor antagonists, primary screen, cell-based, fluorescence, single concentration. GPR7-expressing cells, fluorescence antagonist assay. inhibition, % at 4.4 µM. 290,000 tested, 1.1% active; in the data active = inhibition above about 16%, passing the limit was not always enough;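 also: cells stimulated with the agonist NPW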
Target sequence (P48145 whole entry, looked up): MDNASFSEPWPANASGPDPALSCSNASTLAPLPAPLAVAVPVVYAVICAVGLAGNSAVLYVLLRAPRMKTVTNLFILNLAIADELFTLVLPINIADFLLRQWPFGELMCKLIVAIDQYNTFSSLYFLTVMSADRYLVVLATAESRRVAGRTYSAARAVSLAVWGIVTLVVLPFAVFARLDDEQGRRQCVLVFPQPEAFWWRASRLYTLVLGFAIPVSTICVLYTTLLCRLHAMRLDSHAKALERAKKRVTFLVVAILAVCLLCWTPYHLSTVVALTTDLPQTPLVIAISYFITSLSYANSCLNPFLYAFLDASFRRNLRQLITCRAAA
OX1R antag-1: OX1R (HCRTR1) antagonists, primary screen, fluorescence, CHO/OX1R cells, Fluo-8 calcium, orexin A; Orexin/Hypocretin receptor type 1 (Homo sapiens), O43613; Fluo-8 calcium fluorescence; inhibition, % at 5 µM; 330,000 tested, 0.43% active; AID 434989, 2010;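 active = inhibition above its plate's threshold, mean inhibition of all tested compounds on the plate plus 3 SD, cut at about 37% in these data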
TAAR1 agonist: human TAAR1 agonists, primary screen, Fluo-8 calcium fluorescence, CHO RD-HGA16 cells; vehicle wells 0%, saturating PEA agonist 100%; activation, % at 3 µM; 360,000 tested, 0.99% active; AID 624467, 2012;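 active = activation above the mean activation of all test compounds in the run plus 3 SD, cut at about 38% in these data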
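System: CHO RD-HGA16 cells carrying human TAAR1 plus Gα16; Incubation: 17-24 h seeding, 75 min 37 °C dye, 30 min RT; Measured by: Fluo-8 fluorescence, 5 s baseline then 140 s kinetic read; Control set: DMSO and PEA EC100; Replication: single well for each compound.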
OX1R antag-2: antagonists of human orexin 1 receptor (OX1R); Orexin/Hypocretin receptor type 1 (Homo sapiens), O43613; 330,000 tested, 1.8% active; OX1R-expressing cells, FRET antagonist read-out; inhibition, % at 6.6 µM; in the data active = inhibition mostly above about 38%, no sharp cut-off; inactive = mostly below about 40%
TAAR1 ag confirm: human TAAR1 agonists, retest of hits, confirmation, Fluo-8 calcium fluorescence, CHO RD-HGA16 cells. scaled: DMSO 0%, maximal phenethylamine 100%. AID 651783, 2012. 2,400 tested, 82% active. shares compounds with TAAR1 agonist. activation, % at 3 µM;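 active = activation above a cutoff set at the run's mean compound activation plus 3 SD, cut at about 39% in these data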
Ga16 ag counter: nonselective calcium mobilization agonists, CHO-Ga16 cells, counter-screen for hTAAR1 agonist project, cell-based, fluorescence, CHO-Ga16 parental line | shares compounds with TAAR1 agonist | Fluo-8 calcium fluorescence; normalized to maximal ATP response, DMSO zero | activation, % at 3 µM | 2,400 tested, 50% active;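 active = activation above the run cutoff, the mean activation over all tested wells plus 3 SD, cut at about 12% in these data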
TAAR1 desensitize: TAAR1 desensitization by agonist hits, confirmation, counter-screen for TAAR1 agonist project, cell-based, fluorescence, tachyphylaxis; CHO RD-HGA16 hTAAR1, Fluo-8 calcium, beta-PEA response inhibition; shares compounds with TAAR1 agonist; inhibition, % at 3 µM; 2,400 tested, 46% active; AID 651951, 2012;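 active = inhibition above the run cutoff, the mean inhibition of all test compounds plus 3 SD, cut at about 49% in these data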;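 also: beta-PEA stimulus applied at its EC80; loss of beta-PEA calcium signal after compound pretreatment read as receptor desensitization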
Ga16 antag count: inhibition of ATP-evoked calcium response in CHO-Ga16 cells, counter-screen for TAAR1 agonist project, cell-based, fluorescence | shares compounds with TAAR1 agonist | CHO-Ga16 ATP-induced calcium, Fluo-8 fluorescence | 2,400 tested, 39% active | AID 651952, 2012 | inhibition, % at 3 µM;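 active = inhibition above the plate's mean compound inhibition plus 3 SD, computed per plate, cut at about 22% in these data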
Large screens that a line does not name were inactive (follow-up assays come after a bar, where shown). An excerpt weighted towards active compounds, which were near 4.5% of everything screened.

O=C(NN1C(=O)C2C(c3ccccc3)C=CC(c3ccccc3)C2C1=O)c1ccccc1 (stereo not drawn)	TAAR1 antagonist 68.4, TAAR1 agonist 69.8 | TAAR1 ag confirm inactive | Ga16 ag counter 12.8 | TAAR1 desensitize inactive | Ga16 antag count 28.6
Oc1cc2c(cc1CN1CCc3ccccc3C1)OCO2	TAAR1 agonist 69 | TAAR1 ag confirm inactive | Ga16 ag counter inactive | TAAR1 desensitize inactive | Ga16 antag count inactive
Cc1ccccc1NC(=O)Cn1nnc(C(=O)NCc2ccco2)c1N	none
Cc1ccc2[nH]c(=O)c(CN(CCc3ccccc3)C(c3nnnn3Cc3ccco3)C(C)C)cc2c1 (stereo not drawn)	TAAR1 agonist 71.3 | TAAR1 ag confirm 61.5 | Ga16 ag counter inactive | TAAR1 desensitize inactive | Ga16 antag count inactive
Cc1ccc(C(=O)NC(C)c2ccc(F)cc2)cc1 (stereo not drawn)	none
O=C(CC1C(=O)NCCN1CCCc1ccccc1)NCCc1ccccc1F (stereo not drawn)	TAAR1 agonist 75 | TAAR1 ag confirm 93 | Ga16 ag counter inactive | TAAR1 desensitize 72 | Ga16 antag count inactive
Cc1cn([C@H]2C[C@H](O)[C@@H](CCC(=O)NCC(c3ccccc3)c3ccccc3)O2)c(=O)[nH]c1=O	none (no result: CHO parental Ca, GPR7 antagonist, OX1R antag-1, OX1R antag-2)
Cc1ccc(N=Nc2ccc(O)c3ncccc23)cc1	CHO parental Ca 58.8, TAAR1 antagonist 81.5, TAAR1 agonist 63.3 | TAAR1 ag confirm inactive | Ga16 ag counter inactive | TAAR1 desensitize inactive | Ga16 antag count 50.9
CC(C)Cc1ccc(C(C)NC(=O)c2ccc(=O)[nH]c2)cc1 (stereo not drawn)	TAAR1 agonist 91.2 | TAAR1 ag confirm 94.2 | Ga16 ag counter 49.1 | TAAR1 desensitize 49.4 | Ga16 antag count 37.7
Cc1cc(S(=O)(=O)Nc2ccc(C(=O)NCC(c3ccco3)N3CCCCC3)cc2)ccc1F (stereo not drawn)	none (no result: GPR7 antagonist)
CN(c1ccccc1)S(=O)(=O)c1cccc(NC(=O)c2ccncc2)c1	none
O=C(NCc1ccc(F)cc1)c1cc2c(cc1Cl)N1CCCCCC1=NS2(=O)=O	none (no result: GPR7 antagonist)
Cc1cc(C)nc(OC(C(=O)O)C(OCC(C)C)(c2ccccc2)c2ccccc2)n1 (stereo not drawn)	TAAR1 agonist 108.4 | TAAR1 ag confirm 125.0 | Ga16 ag counter 74.4 | TAAR1 desensitize inactive | Ga16 antag count inactive
CSC1=C(C#N)C2(CCCC2)C(C#N)=C(N)N1	none (no result: TAAR1 antagonist, TAAR1 agonist)
Cc1cc(=O)[nH]c2c1cnn2C(C)c1ccccc1 (stereo not drawn)	none
CC(C)c1c(C(=O)N/N=C2\CCc3ccccc32)nnn1-c1nonc1N	TAAR1 agonist 62 | TAAR1 ag confirm 53 | Ga16 ag counter 16 | TAAR1 desensitize inactive | Ga16 antag count inactive
CCCCN(C)c1c(C)nc2ccc(C(=O)Nc3ccc(OC)c(OC)c3)cn12	TAAR1 agonist 63 (no result: CHO parental Ca, GPR7 antagonist, OX1R antag-1, OX1R antag-2) | TAAR1 ag confirm 85 | Ga16 ag counter 48 | TAAR1 desensitize inactive | Ga16 antag count inactive
